{"source": "paper PMC8028158", "about": "(ACS Omega, 2021)", "format_in_all_cases": "cell-based", "key": {"TRPC6": {"molecular_target": "T1, TRPC6 (Mus musculus, UniProt Q61143)", "T1 sequence (Q61143 1-930)": "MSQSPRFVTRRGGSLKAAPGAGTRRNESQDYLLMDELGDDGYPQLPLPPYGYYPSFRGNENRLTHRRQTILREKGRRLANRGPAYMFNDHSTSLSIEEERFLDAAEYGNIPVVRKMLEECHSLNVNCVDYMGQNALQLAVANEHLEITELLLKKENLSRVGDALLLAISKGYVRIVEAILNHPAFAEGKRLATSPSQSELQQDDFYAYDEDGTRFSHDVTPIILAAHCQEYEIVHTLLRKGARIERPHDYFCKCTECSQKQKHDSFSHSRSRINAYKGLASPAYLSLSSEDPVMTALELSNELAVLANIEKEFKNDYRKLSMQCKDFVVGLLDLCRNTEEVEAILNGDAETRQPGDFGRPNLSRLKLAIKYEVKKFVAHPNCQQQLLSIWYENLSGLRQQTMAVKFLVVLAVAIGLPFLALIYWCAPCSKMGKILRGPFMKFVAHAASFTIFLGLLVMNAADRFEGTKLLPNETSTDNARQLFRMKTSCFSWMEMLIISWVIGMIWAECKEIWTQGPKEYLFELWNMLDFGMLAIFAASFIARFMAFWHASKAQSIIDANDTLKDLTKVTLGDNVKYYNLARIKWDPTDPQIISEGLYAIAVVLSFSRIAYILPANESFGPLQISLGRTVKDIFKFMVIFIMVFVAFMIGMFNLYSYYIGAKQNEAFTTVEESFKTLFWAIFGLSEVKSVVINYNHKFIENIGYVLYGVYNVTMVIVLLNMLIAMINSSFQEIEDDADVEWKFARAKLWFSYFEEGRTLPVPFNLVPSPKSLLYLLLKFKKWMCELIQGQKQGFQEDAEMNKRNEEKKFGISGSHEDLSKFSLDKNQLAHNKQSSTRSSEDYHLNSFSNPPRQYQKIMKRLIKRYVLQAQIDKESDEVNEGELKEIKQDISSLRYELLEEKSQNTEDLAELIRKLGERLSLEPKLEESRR", "test": "Whole-cell voltage clamp of TRPC6 currents evoked by GSK1702934A", "in_short": "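TRPC6-expressing HEK293 cells were recorded with voltage ramps to obtain current–voltage relationships. Current was activated by GSK1702934A (1 μM) and test compound was applied at varying concentrations. IC50 was derived from a Hill-equation fit of the concentration-response curve.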"}, "mouse TRPC4": {"molecular_target": "T2, mouse TRPC4 (Mus musculus, UniProt Q9QUQ5)", "T2 sequence (Q9QUQ5 1-974)": "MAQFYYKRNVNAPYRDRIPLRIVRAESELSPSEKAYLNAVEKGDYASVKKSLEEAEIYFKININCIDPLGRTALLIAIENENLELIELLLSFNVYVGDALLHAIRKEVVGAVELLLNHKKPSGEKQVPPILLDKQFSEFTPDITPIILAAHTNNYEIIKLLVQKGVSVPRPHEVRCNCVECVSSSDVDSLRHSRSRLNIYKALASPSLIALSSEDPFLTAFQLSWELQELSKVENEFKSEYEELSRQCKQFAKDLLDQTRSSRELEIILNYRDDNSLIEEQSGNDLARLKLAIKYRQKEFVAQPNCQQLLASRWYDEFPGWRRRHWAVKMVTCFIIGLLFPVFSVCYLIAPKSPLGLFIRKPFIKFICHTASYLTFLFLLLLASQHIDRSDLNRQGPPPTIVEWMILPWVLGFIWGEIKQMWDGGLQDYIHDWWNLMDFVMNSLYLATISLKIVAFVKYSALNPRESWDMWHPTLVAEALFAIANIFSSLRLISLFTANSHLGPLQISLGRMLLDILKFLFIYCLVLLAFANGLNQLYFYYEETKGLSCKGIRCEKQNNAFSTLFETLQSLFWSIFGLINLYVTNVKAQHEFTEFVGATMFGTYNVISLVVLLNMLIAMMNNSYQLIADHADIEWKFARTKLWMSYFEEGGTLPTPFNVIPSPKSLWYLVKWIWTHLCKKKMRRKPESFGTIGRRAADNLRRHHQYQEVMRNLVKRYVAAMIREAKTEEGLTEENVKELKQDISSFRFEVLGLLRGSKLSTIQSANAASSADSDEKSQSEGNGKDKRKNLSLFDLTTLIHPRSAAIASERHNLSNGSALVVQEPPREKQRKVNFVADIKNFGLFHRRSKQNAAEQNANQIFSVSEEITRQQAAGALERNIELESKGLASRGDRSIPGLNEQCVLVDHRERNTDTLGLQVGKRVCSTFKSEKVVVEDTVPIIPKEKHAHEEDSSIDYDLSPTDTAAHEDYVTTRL", "test": "Selectivity assay in HEK293 cells co-expressing TRPC4 and μ-opioid receptor", "conditions": "induced by DAMGO 1 μM"}, "TRPM8": {"molecular_target": "TRPM8 (Homo sapiens, UniProt Q7Z2W7)", "sequence (Q7Z2W7 whole entry, species assumed)": "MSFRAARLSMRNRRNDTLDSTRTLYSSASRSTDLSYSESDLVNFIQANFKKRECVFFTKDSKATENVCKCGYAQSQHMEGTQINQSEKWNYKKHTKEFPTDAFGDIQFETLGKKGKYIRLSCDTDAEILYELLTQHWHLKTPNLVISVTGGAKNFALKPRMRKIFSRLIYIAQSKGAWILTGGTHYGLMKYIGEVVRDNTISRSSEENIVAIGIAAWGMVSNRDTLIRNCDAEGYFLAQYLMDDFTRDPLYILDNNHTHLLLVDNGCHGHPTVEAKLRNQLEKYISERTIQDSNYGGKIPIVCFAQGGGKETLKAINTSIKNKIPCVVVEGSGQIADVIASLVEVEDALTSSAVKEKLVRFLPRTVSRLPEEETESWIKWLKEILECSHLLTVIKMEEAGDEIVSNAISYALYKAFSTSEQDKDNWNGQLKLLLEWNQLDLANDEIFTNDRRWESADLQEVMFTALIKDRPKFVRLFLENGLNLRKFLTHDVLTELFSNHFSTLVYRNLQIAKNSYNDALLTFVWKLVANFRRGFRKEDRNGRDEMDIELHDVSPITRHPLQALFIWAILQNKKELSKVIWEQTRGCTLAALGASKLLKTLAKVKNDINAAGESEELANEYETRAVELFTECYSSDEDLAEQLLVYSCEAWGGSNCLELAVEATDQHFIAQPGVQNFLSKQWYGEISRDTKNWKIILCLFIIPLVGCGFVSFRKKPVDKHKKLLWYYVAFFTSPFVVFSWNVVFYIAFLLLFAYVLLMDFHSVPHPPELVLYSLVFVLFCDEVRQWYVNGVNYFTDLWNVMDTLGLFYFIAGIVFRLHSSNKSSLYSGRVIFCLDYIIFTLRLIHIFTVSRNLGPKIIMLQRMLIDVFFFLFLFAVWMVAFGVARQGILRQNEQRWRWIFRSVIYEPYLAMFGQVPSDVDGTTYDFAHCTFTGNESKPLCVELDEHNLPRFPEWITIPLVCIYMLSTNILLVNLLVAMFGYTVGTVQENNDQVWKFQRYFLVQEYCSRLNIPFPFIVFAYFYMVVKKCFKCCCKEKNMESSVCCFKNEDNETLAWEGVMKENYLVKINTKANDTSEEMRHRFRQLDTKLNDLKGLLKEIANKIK", "test": "Selectivity Ca2+ assay in TRPM8-expressing HEK293 cells", "conditions": "1s 50 μM; Fluo-8"}, "TRPV1": {"molecular_target": "TRPV1 (Homo sapiens, UniProt Q8NER1)", "sequence (Q8NER1 whole entry, species assumed)": "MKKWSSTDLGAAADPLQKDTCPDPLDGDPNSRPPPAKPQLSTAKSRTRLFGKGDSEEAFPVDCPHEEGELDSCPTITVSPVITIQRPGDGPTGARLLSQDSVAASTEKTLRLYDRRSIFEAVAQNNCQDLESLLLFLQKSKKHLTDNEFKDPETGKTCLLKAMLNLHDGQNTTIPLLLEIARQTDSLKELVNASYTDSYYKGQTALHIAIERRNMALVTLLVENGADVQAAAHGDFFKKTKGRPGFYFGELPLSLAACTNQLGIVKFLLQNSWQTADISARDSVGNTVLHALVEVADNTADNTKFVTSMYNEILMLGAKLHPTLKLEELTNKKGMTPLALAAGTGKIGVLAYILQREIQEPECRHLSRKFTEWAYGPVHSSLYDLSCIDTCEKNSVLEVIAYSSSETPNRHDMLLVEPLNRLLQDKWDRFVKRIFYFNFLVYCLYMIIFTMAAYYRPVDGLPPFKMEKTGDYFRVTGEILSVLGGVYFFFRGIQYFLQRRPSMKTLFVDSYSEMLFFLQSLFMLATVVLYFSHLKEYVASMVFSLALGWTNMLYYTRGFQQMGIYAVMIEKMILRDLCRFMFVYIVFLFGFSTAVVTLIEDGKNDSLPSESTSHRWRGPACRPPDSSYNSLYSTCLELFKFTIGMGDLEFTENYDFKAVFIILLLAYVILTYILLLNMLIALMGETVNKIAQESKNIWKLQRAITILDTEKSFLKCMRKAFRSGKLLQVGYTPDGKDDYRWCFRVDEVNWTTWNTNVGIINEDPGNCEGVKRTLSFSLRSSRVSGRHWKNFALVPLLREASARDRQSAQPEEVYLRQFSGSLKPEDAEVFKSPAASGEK", "test": "Selectivity Ca2+ assay in TRPV1-expressing HEK293 cells", "conditions": "1s 50 μM; Fluo-8"}}, "data": [{"smiles": "COc1cccc2sc(N(CCN(C)C)C(=O)c3ccc4c(c3)CCCC4)nc12", "note": "[Compound 1s, N-(2-(dimethylamino)ethyl)-N-(4-methoxybenzo[d]thiazol-2-yl)-5,6,7,8-tetrahydronaphthalene-2-carboxamide]", "values": [{"measurement": "IC50", "setting": "TRPC6", "value": "4.19 ± 0.04", "unit": "µM"}, {"measurement": "Effect on TRPC6 currents", "setting": "TRPC6; evoked by GSK1702934A 1 μM, whole-cell voltage clamp", "value": "immediately suppressed"}, {"measurement": "Effect on TRPC4", "setting": "mouse TRPC4", "value": "only partially inhibited"}, {"measurement": "Effect on agonist-induced Ca2+ response, TRPM8", "setting": "TRPM8", "value": "did not significantly affect"}, {"measurement": "Effect on agonist-induced Ca2+ response, TRPV1", "setting": "TRPV1", "value": "did not significantly affect"}]}]}
